From PubChem
A selection: hits, their analogues and other compounds. The true share with any hit is near 6.1%.
WT yeast gro inh – growth inhibition of WT strain, primary screen, mitochondrial fusion inhibitor project, WT and mutant strains, chemical genetic | mitochondrial fusion phenotypic screen | inhibition, % at 10 µM | 2.1% of 190,000 active; in the data active means inhibition above about 58%; tested in S. cerevisiae
Yeast life ext – compounds extending yeast replicative lifespan, primary screen, S. cerevisiae, OD615; S. cerevisiae growth with nicotinamide; deaD strain in restrictive glucose medium; inhibition of the nicotinamide effect, % at 10 µM; 0.68% of 130,000 active;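 active means inhibition above a set limit, placed 3 SD over the median of all compounds, cut at about 26% in these data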;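 further: 0% = nicotinamide-treated wells and 100% = cells grown without nicotinamide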
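Material: Modified budding yeast, DeaD strain | Medium: Restrictive glucose medium | Probe or stimulus: 1.5 mM nicotinamide | Dosing: Single dose 10 µM compound, 0.25% DMSO | Times: 48 h at 30 °C | Technique: OD615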
RAM network inh – inhibitors of the yeast RAM network, primary screen, dse1pr::URA3 reporter, 5-FOA selection | 1.8% of 190,000 active | S. cerevisiae dse1pr::URA3 reporter, 5-FOA growth OD615, 2 d; analog-sensitive cbk1-as2 kinase mutant strain | inhibition, % at 50 µM | AID 868, 2007;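 active means inhibition above a set limit, 3 SD over mean compound inhibition, cut at about 8.4% in these data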;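 further: 0% = DMSO-only wells with no growth and 100% = 10 µM 1-NA-PP1 full growth; inhibition rescues growth on 5-FOA so higher OD means more RAM inhibition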
Measles CPE – compounds protecting cells from measles virus cytopathic effect, primary screen, measles RdRp inhibitor project, single point, MLSMR library, absorbance; 1.5% of 140,000 active; protection (pct of control), % at 4 µM; Measles virus-infected cells, CPE protection; in the data active means protection mostly above about 24%, no sharp cut-off; inactive means mostly below about 26%
hDAT+cocaine – changed hDAT dopamine uptake under cocaine IC80, either direction, primary screen, cocaine antagonist project, cell-based, LLC-PK1 hDAT, [14C]-dopamine uptake, MLSMR; Sodium-dependent dopamine transporter (Homo sapiens), Q01959; LLC-PK1 hDAT cells, [14C]-dopamine uptake with cocaine IC80; actives deviate in either direction; B-score at 10 µM; 1.3% of 110,000 active; AID 449768, 2010;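 active means Z score or B-score, a plate-position-corrected score, falls beyond the plate's 99.7% confidence bounds, in either direction; inactive means both scores lie inside the 99.7% bounds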;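 further: scored against the spread of the other compound wells on the same plate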
Target sequence (Q01959 whole entry, looked up): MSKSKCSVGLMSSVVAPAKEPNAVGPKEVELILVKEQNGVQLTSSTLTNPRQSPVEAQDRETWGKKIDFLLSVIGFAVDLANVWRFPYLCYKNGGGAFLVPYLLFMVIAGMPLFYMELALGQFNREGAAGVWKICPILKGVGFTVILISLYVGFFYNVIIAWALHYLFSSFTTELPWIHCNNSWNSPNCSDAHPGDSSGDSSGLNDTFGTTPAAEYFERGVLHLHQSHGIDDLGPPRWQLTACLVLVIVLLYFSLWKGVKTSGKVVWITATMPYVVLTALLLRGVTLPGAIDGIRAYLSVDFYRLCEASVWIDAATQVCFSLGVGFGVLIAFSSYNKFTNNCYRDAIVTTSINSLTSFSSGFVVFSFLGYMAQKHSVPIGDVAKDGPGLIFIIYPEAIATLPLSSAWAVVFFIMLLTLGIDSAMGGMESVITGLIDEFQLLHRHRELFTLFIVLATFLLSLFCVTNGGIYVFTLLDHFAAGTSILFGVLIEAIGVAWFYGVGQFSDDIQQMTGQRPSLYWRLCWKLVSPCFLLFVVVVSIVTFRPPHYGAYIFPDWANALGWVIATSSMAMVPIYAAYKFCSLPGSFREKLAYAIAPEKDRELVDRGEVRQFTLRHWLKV
Yeast growth inh – growth inhibitors of yeast BB579 in restrictive medium, primary screen, yeast lifespan-shortening project, S. cerevisiae | OD615, 48 h | inhibition, % at 10 µM | 0.51% of 140,000 active;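 active means inhibition above a set limit, 3 SD over the mean compound inhibition, cut at about 44% in these data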
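Detection: OD615 turbidity measurement; Material: Saccharomyces cerevisiae DeaD strain BB579, replicative lifespan model yeast; Timing: 48 h exposure, 30 °C; Doses: single 10 µM dose; Medium: CSMM-D restrictive synthetic medium containing dextrose (glucose); Controls: amphotericin B at 10 µg/mL as positive control.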
* hit, by the source's call; · = no result shown.

SMILES | WT yeast gro inh | Yeast life ext | RAM network inh | Measles CPE | hDAT+cocaine | Yeast growth inh
Cc1ccc(-n2nnnc2-c2cnc(-c3cccnc3)nc2C(F)(F)F)cc1 | 18.2 | -12.3 | 1.0 | 30.4 | 1.69 | -6.4
CC1CC1C(=O)Nc1nc(-c2cccs2)c(-c2cccs2)s1 (stereo unspecified) | 76.2* | -5.3 | 2.2 | 16.8 | · | -34.1
COc1ccc(Br)cc1/C=C/C(=O)c1ccc(NC(C)=O)cc1 | 83.9* | -6.6 | 7.0 | 0.7 | · | -31.2
COc1ccc(OC)c(C(=O)c2oc3ccccc3c2NC(C)=O)c1 | -8.3 | -8.6 | 0.1 | 4.4 | 0.115 | -42.9
Cc1ccccc1Cc1c(C)nc2c(C(=O)NCc3ccco3)cnn2c1C | 6.6 | -9.9 | 10.4* | 2.9 | 3.02* | -46.1
COCCNC(=O)C(c1cccnc1)N(Cc1ccccc1)C(=O)Cn1nnc2ccccc21 (stereo unspecified) | 14.6 | · | 1.1 | · | · | ·
CCOC(=O)c1c(NC(=O)c2cccnc2)sc(C)c1C | 11.0 | -22.6 | 2.6 | 2.3 | -0.267 | -26.5
Cc1cc(C)cc(NC(=O)CCN2CCCC2)c1 | 0.2 | · | -1.0 | · | · | ·
Cc1ccc(SC(c2ccc(C)cc2)C(Cn2cncn2)C(=O)c2ccccc2)cc1 (stereo unspecified) | 19.0 | 0.8 | 11.4* | 5.3 | -0.574 | -20.9
Cc1cc(CSc2ccccc2)ccc1NC(=O)COc1ccccc1 | 7.8 | -5.3 | 8.6* | 3.1 | 0.089 | -27.3
O=C(N/N=C/c1cccc([N+](=O)[O-])c1)C1CC(=O)N(c2ccc(Cl)cc2)C1 (stereo unspecified) | -14.2 | -12.1 | 1.8 | 72.5* | -0.00475 | -43.0
CC(C)c1cc(C(C)C)c(S(=O)(=O)N2c3ccccc3[C@]3(Br)C[C@H]4C(=O)N[C@@H](Cc5ccccc5)C(=O)N4[C@H]23)c(C(C)C)c1 | · | · | · | · | -0.0543 | ·
CCN=c1scc(-c2ccco2)n1/N=C/c1ccc(OC)c(O)c1 | 58.6* | -16.3 | 0.4 | 8.2 | -0.34 | -39.7
CCCCCCCC(=O)OCC(O)CO (stereo unspecified) | -5.8 | -2.0 | 0.1 | 91.1* | -0.482 | 15.7
Cc1ccc(Sc2cnn(-c3ccccc3)c(=O)c2Cl)cc1 | 76.2* | 31.2* | 1.7 | 4.5 | -0.44 | -8.6
O=C(CCN1CCN(c2ccccc2)CC1)N/N=C/c1ccc([N+](=O)[O-])o1 | 7.8 | · | 0.2 | · | · | ·
O=[N+]([O-])c1cc(CN2CCN(c3cccc(C(F)(F)F)c3)CC2)c2cccnc2c1O | 56.6 | · | -0.9 | · | · | ·
O=[N+]([O-])c1ccc(N=Nc2ccc(O)cc2O)cc1 | 15.6 | -11.8 | 2.5 | 4.5 | -1.63 | 82.6*
Cc1ccc(C(=O)C(C)OC(=O)c2ccccc2[N+](=O)[O-])cc1 (stereo unspecified) | -2.6 | -0.9 | 2.8 | 6.8 | · | -49.6
Clc1cccc(Cc2nn[nH]n2)c1 | 1.6 | · | 0.8 | · | -0.515 | ·
COc1ccc(-c2csc(NC(=O)C3COc4ccccc4O3)n2)cc1OC (stereo unspecified) | 64.9* | · | 10.2* | · | -0.415 | ·
COc1cccc(C(=O)NNC(=O)Cc2ccc([N+](=O)[O-])cc2)c1 | 17.4 | -6.0 | 0.6 | 15.3 | · | -10.1
Cc1ccc(C2=NC(C)(C)N=C2SCC(=O)Nc2ccc(Cl)cc2)cc1 | 56.6 | -10.2 | -1.3 | 31.4 | -7.39* | 14.8
COc1ccc(NC(=O)/C(=C/c2ccc3c(c2)OCO3)NC(C)=O)cc1 | 9.9 | -1.0 | 4.3 | 8.1 | · | 1.5
Cc1ccc(S(=O)(=O)N2CCN(S(=O)(=O)N(C)C)CC2)c(C)c1 | -7.0 | -3.0 | 3.0 | 1.9 | 0.027 | -82.9
SMILES | WT yeast gro inh | Yeast life ext | RAM network inh | Measles CPE | hDAT+cocaine | Yeast growth inh
Cc1nnc(-c2ccccc2)nc1N(C)C | -0.3 | · | -0.5 | · | · | ·
CC(=O)N1CCN(C(=S)Nc2cc(S(=O)(=O)N3CCOCC3)ccc2Cl)CC1 | -8.5 | · | 0.8 | · | · | ·
COc1cc(-c2nnc(COc3ccc4ccccc4c3)o2)cc(OC)c1OC | 32.3 | -8.0 | 9.4* | 26.5 | · | -37.0
O=C1C(Nc2ccccc2)=C(N2CCCCC2)C(=O)c2ccccc21 | 6.2 | -26.9 | 1.9 | 10.7 | -4.95* | 30.0
CC(C)NC(=O)CN1CCN(Cc2nc(C(c3ccccc3)c3ccccc3)no2)CC1 | -5.9 | · | -0.5 | · | · | ·
Cn1c(NCc2ccccc2)nc2c1c(=O)n(Cc1ccc(Br)cc1)c(=O)n2C | 45.8 | -4.2 | 3.6 | 13.1 | 1.06 | 3.3
COc1ccc(-c2[nH]ncc2Oc2ccccc2OC)c(O)c1 | 44.9 | 5.1 | 0.1 | 1.1 | 0.94 | -9.3
Cc1ccc(Cc2c(C)nc3nc(SCC(=O)NCc4ccco4)nn3c2C)cc1 | 2.6 | -2.6 | 3.1 | 8.1 | -0.0416 | -32.2
Cc1cc(C)cc(NC(=O)Cn2c(-c3ccccc3Cl)nc3ccccc32)c1 | 3.6 | -2.9 | 0.8 | 35.0* | · | -22.9
CCn1ncc(Br)c1C(=O)Nc1ncc(C)s1 | -19.4 | · | 0.8 | · | · | ·
CC1(C(=O)NC(=S)NNC(=O)c2ccncc2)CCCCC1 | 1.6 | 9.7 | -1.3 | 6.5 | · | -42.0
COc1cc(OC)c(-c2nnc3n(CCc4ccccc4)c(=O)c4ccccc4n23)cc1OC | 15.1 | -5.1 | 5.7 | 16.8 | · | -19.9
O=Nc1ccc(NOC(=O)c2ccccc2)cc1 | 6.3 | -3.9 | 2.3 | 5.4 | · | 5.0
CCN1/C(=C/C=C/c2oc3ccc(-c4ccccc4)cc3[n+]2CC)Oc2ccc(-c3ccccc3)cc21 | 87.3 | · | 1.6 | · | · | ·
O=C(NCc1ccco1)c1nnc(Cc2ccc(Cl)cc2)o1 | -3.2 | -7.7 | 0.0 | 13.9 | 2.58* | -15.0
Cc1ccc(C)c(Cc2c(C)nc3c(C(=O)N4CCOCC4)cnn3c2C)c1 | 2.8 | -18.1 | 0.9 | 39.8* | -0.799 | -18.0
COc1ccccc1-n1c(SCc2cc(=O)oc3cc(O)ccc23)nc2ccccc2c1=O | 1.4 | 3.4 | 6.8 | 17.0 | · | -46.9
O=C1c2ccccc2NC(c2ccc(-c3ccc(Br)cc3)o2)N1O (stereo unspecified) | -0.1 | -2.8 | -1.2 | · | 1.67 | 93.6*
O=[N+]([O-])c1ccc(/C=N/Nc2nc(N3CCCCC3)nc(N3CCCCC3)n2)cc1 | 49.0 | · | 1.8 | · | · | ·
CC1(C)CC(=O)C2=C(C1)Oc1ncn(Cc3ccco3)c(=N)c1C2c1ccccc1 (stereo unspecified) | -9.8 | -6.2 | 2.0 | 7.1 | 0.797 | -24.5
N#Cc1cccc2cnccc12 | -9.9 | -1.8 | -0.3 | 2.5 | -2.9* | 6.8
O=C(NCc1ccccc1)C(=O)NCC1OCCN1S(=O)(=O)c1cccs1 (stereo unspecified) | -2.7 | 1.7 | 4.4 | 35.6* | 0.113 | -32.9
C=CCNC(=S)NNc1nc2c(c(=O)[nH]1)C1(CCCCC1)Cc1ccccc1-2 | -14.2 | 0.4 | 6.5 | 19.9 | · | -37.2
Nc1nc(-c2ccc3c(c2)CCCC3)cs1 | 81.3* | -12.1 | 0.1 | -0.1 | 1.22 | -31.5
Cc1ccc(N=Cc2c(C)[nH]n(-c3nc4ccccc4[nH]3)c2=O)cc1 | 84.4* | 3.3 | 4.0 | 13.1 | · | 1.1
COc1ccc(-c2noc(-c3ccccc3-c3ccccc3)n2)cc1OC | 75.1* | -23.2 | 10.7* | 6.0 | · | -19.1
